Test results taken from ChEMBL document CHEMBL1133995, “Synthesis and P2Y receptor activity of a series of uridine dinucleoside 5'-polyphosphates” (Bioorg Med Chem Lett, 2001).

Key:
Assay type in all cases: functional, cell-based; call rule not given here
P2Y purinoceptor 6 = P2Y purinoceptor 6 (Homo sapiens, UniProt Q15077); assay: Agonist activity evaluated as change in the level of cytosolic calcium in 1321N astrocytoma cells infected with a retrovirus encoding the human P2Y6 receptor
Method in brief: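 Cells grown to confluence, then loaded with Fluo-3 AM (2.5 μM final) for 60 min at 25 °C in buffer (mM: KCl 10.0, NaCl 118, CaCl2 2.5, MgCl2 1.0, HEPES 20, glucose 10; pH 7.4). Dye washed off. Activation read as change in fluorescence intensity on FLIPR (cytosolic calcium mobilization). Agonist potency given as EC50.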

P2Y purinoceptor 1 = P2Y purinoceptor 1 (Homo sapiens, UniProt P47900); assay: Agonist activity evaluated as change in the level of cytosolic calcium in 1321N astrocytoma cells infected with a retrovirus encoding the human P2Y1 receptor at 100 uM; IA is inactive
P2Y purinoceptor 4 [1] = target: T1, P2Y purinoceptor 4 (Homo sapiens, UniProt P51582); assay: Agonist activity evaluated as change in the level of cytosolic calcium in 1321N astrocytoma cells infected with a retrovirus encoding the human P2Y4 receptor
P2Y purinoceptor 2 [2] = target: T2, P2Y purinoceptor 2 (Homo sapiens, UniProt P41231); assay: Agonist activity evaluated as change in the level of cytosolic calcium in 1321N astrocytoma cells infected with a retrovirus encoding the human P2Y2 receptor
P2Y purinoceptor 2 [3] = target: T2, P2Y purinoceptor 2; assay: Agonist activity evaluated as change in the level of cytosolic calcium in 1321N astrocytoma cells infected with a retrovirus encoding the human P2Y2 receptor at 100 uM; IA is inactive
P2Y purinoceptor 4 [4] = target: T1, P2Y purinoceptor 4; assay: Agonist activity evaluated as change in the level of cytosolic calcium in 1321N astrocytoma cells infected with a retrovirus encoding the human P2Y4 receptor at 100 uM; IA is inactive

T1 sequence (P51582 whole entry): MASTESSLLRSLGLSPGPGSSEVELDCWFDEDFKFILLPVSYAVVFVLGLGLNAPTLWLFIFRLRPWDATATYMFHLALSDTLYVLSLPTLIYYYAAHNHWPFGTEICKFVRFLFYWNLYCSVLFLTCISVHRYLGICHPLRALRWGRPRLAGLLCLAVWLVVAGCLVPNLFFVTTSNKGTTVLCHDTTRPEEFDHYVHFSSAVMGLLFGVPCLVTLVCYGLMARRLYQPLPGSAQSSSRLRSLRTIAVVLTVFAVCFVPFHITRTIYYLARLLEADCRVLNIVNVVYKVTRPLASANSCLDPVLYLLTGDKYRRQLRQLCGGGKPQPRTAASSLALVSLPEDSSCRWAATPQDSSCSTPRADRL
T2 sequence (P41231 whole entry): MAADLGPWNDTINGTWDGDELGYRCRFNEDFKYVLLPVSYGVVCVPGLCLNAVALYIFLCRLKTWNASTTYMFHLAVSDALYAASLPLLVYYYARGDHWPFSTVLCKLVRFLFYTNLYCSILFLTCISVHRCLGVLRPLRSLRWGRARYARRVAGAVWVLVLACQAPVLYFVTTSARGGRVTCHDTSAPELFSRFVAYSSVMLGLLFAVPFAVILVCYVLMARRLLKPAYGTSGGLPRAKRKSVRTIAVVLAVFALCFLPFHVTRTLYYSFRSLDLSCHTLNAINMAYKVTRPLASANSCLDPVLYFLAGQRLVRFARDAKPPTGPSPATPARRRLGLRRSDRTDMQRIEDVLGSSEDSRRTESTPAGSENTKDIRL
P2Y purinoceptor 1, sequence (P47900 whole entry): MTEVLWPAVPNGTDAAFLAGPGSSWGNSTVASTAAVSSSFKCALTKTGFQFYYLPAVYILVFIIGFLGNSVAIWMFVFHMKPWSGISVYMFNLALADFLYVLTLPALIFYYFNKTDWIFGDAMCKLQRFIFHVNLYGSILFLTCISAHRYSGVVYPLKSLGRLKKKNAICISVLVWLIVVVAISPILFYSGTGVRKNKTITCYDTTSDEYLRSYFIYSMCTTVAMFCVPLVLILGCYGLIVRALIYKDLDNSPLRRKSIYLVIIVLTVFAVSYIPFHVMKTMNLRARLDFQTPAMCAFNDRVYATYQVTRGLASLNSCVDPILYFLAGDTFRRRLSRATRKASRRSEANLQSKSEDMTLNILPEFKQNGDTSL
P2Y purinoceptor 6, sequence (Q15077 whole entry): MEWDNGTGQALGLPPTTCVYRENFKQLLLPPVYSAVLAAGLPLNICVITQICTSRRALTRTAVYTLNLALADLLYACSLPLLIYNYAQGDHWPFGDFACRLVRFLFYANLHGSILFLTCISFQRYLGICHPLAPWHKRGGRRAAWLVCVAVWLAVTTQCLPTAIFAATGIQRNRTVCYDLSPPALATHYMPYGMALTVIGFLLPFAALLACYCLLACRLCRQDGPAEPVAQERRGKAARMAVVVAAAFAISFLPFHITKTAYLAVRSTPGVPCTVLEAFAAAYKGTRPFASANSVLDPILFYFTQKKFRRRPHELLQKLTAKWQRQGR

SMILES	EC50 (P2Y purinoceptor 6) [µM]	EC50 (P2Y purinoceptor 1)	EC50 (P2Y purinoceptor 4 [1]) [µM]	EC50 (P2Y purinoceptor 2 [2]) [µM]	EC50 (P2Y purinoceptor 2 [3])	EC50 (P2Y purinoceptor 4 [4])
O=c1ccn([C@@H]2O[C@H](COP(=O)(O)OP(=O)(O)OP(=O)(O)OC[C@@H]3O[C@H](n4ccc(=O)[nH]c4=O)[C@@H](O)[C@H]3O)[C@@H](O)[C@H]2O)c(=O)[nH]1	0.2	Not Active	> 100	22	–	–
O=c1ccn([C@@H]2O[C@H](COP(=O)(O)OP(=O)(O)OP(=O)(O)OP(=O)(O)OC[C@@H]3O[C@H](n4ccc(=O)[nH]c4=O)[C@@H](O)[C@H]3O)[C@@H](O)[C@H]2O)c(=O)[nH]1	20	Not Active	0.4	–	–	–
O=c1ccn([C@@H]2O[C@H](COP(=O)(O)OP(=O)(O)OP(=O)(O)OP(=O)(O)OP(=O)(O)OP(=O)(O)OP(=O)(O)OC[C@@H]3O[C@H](n4ccc(=O)[nH]c4=O)[C@@H](O)[C@H]3O)[C@@H](O)[C@H]2O)c(=O)[nH]1	> 100	Not Active	> 30	8.4	–	–
O=c1ccn([C@@H]2O[C@H](COP(=O)(O)OP(=O)(O)OP(=O)(O)OP(=O)(O)OP(=O)(O)OC[C@@H]3O[C@H](n4ccc(=O)[nH]c4=O)[C@@H](O)[C@H]3O)[C@@H](O)[C@H]2O)c(=O)[nH]1	> 30	Not Active	> 20	5.6	–	–
O=c1ccn([C@@H]2O[C@H](COP(=O)(O)OP(=O)(O)OP(=O)(O)OP(=O)(O)OP(=O)(O)OP(=O)(O)OC[C@@H]3O[C@H](n4ccc(=O)[nH]c4=O)[C@@H](O)[C@H]3O)[C@@H](O)[C@H]2O)c(=O)[nH]1	> 30	Not Active	> 30	9.8	–	–
O=c1ccn([C@@H]2O[C@H](COP(=O)(O)OP(=O)(O)OC[C@@H]3O[C@H](n4ccc(=O)[nH]c4=O)[C@@H](O)[C@H]3O)[C@@H](O)[C@H]2O)c(=O)[nH]1	> 30	Not Active	–	–	Not Active	Not Active
O=c1ccn([C@@H]2O[C@H](COP(=O)(O)OP(=O)(O)OP(=O)(O)O)[C@@H](O)[C@H]2O)c(=O)[nH]1 [URIDINE TRIPHOSPHATE]	> 10	Not Active	0.1	0.03	–	–
O=c1ccn([C@@H]2O[C@H](COP(=O)(O)OP(=O)(O)O)[C@@H](O)[C@H]2O)c(=O)[nH]1 [URIDINE_DIPHOSPHATE]	0.1	Not Active	–	> 10	–	Not Active
